Test system: Fibroblast
Assay: Multiplex assay against human fibroblast
Format: toxicity, cell-based
Summary of the method: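 Imaging took place on a CQ1 microscope at 37°C and 5% CO2 once compound had been added to live cells stained at seeding with Hoechst33342, BioTracker Green Microtubule Cytoskeleton Dye, MitoTracker Red and Annexin V Alexa Fluor 680. CellPathfinder machine-learning gating classed cells as Hoechst high-intensity objects or normal cells, classed normal cells as having healthy, pyknosed or fragmented nuclei, and classed pyknosed cells as mitotic or apoptotic. Tubulin, mitochondrial-mass and membrane-permeability phenotypes are per cents of the healthy-nucleus cells.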

[1] = 12 h, 1 µM, compound concentration 1 uM, replicate 1
[2] = 12 h, 1 µM, compound concentration 1 uM, replicate 2
[3] = 12 h, 10 µM, compound concentration 10 uM, replicate 1
[4] = 12 h, 10 µM, compound concentration 10 uM, replicate 2
[5] = 24 h, 1 µM, compound concentration 1 uM, replicate 1
[6] = 24 h, 1 µM, compound concentration 1 uM, replicate 2
[7] = 24 h, 10 µM, compound concentration 10 uM, replicate 1
[8] = 24 h, 10 µM, compound concentration 10 uM, replicate 2
[9] = 48 h, 1 µM, compound concentration 1 uM, replicate 1
[10] = 48 h, 1 µM, compound concentration 1 uM, replicate 2
[11] = 48 h, 10 µM, compound concentration 10 uM, replicate 1
[12] = 48 h, 10 µM, compound concentration 10 uM, replicate 2

Cl.Oc1ccc2c3c1O[C@H]1c4[nH]c5c(c4C[C@@]4(O)[C@@H](C2)N(CC2CC2)CC[C@]314)C[C@@]1(O)[C@H]2Cc3ccc(O)c4c3[C@@]1(CCN2CC1CC1)[C@H]5O4
Population Apoptotic (%) [1]: 71% | Population Fragmented Nuclei (%) [1]: 27% | Population Healthy Nuclei (%) [1]: 40% | Population Hoechst High Intensity Objects (%) [1]: 15% | Population Membrane Permeable-Phenotype (%) [1]: 20% | Population Mitochondria Different-Phenotype (%) [1]: 11% | Population Mitotic Cells (%) [1]: 28% | Population Normal (%) [1]: 84% | Population Pyknosed Nuclei (%) [1]: 32% | Population Tubulin-Different-Phenotype (%) [1]: 31% | Total Cell Count [1]: 103 | Population Apoptotic (%) [2]: 42% | Population Fragmented Nuclei (%) [2]: 3% | Population Healthy Nuclei (%) [2]: 86% | Population Hoechst High Intensity Objects (%) [2]: 9% | Population Membrane Permeable-Phenotype (%) [2]: 10% | Population Mitochondria Different-Phenotype (%) [2]: 19% | Population Mitotic Cells (%) [2]: 57% | Population Normal (%) [2]: 90% | Population Pyknosed Nuclei (%) [2]: 10% | Population Tubulin-Different-Phenotype (%) [2]: 17% | Total Cell Count [2]: 97 | Population Apoptotic (%) [3]: 69% | Population Fragmented Nuclei (%) [3]: 23% | Population Healthy Nuclei (%) [3]: 47% | Population Hoechst High Intensity Objects (%) [3]: 8% | Population Membrane Permeable-Phenotype (%) [3]: 25% | Population Mitochondria Different-Phenotype (%) [3]: 5% | Population Mitotic Cells (%) [3]: 30% | Population Normal (%) [3]: 91% | Population Pyknosed Nuclei (%) [3]: 28% | Population Tubulin-Different-Phenotype (%) [3]: 41% | Total Cell Count [3]: 173 | Population Apoptotic (%) [4]: 93% | Population Fragmented Nuclei (%) [4]: 12% | Population Healthy Nuclei (%) [4]: 48% | Population Hoechst High Intensity Objects (%) [4]: 7% | Population Membrane Permeable-Phenotype (%) [4]: 52% | Population Mitochondria Different-Phenotype (%) [4]: 26% | Population Mitotic Cells (%) [4]: 6% | Population Normal (%) [4]: 92% | Population Pyknosed Nuclei (%) [4]: 38% | Population Tubulin-Different-Phenotype (%) [4]: 89% | Total Cell Count [4]: 73 | Population Apoptotic (%) [5]: 66% | Population Fragmented Nuclei (%) [5]: 19% | Population Healthy Nuclei (%) [5]: 51% | Population Hoechst High Intensity Objects (%) [5]: 14% | Population Membrane Permeable-Phenotype (%) [5]: 27% | Population Mitochondria Different-Phenotype (%) [5]: 2% | Population Mitotic Cells (%) [5]: 33% | Population Normal (%) [5]: 85% | Population Pyknosed Nuclei (%) [5]: 29% | Population Tubulin-Different-Phenotype (%) [5]: 43% | Total Cell Count [5]: 84 | Population Apoptotic (%) [6]: 25% | Population Fragmented Nuclei (%) [6]: 3% | Population Healthy Nuclei (%) [6]: 91% | Population Hoechst High Intensity Objects (%) [6]: 4% | Population Membrane Permeable-Phenotype (%) [6]: 10% | Population Mitochondria Different-Phenotype (%) [6]: 13% | Population Mitotic Cells (%) [6]: 75% | Population Normal (%) [6]: 95% | Population Pyknosed Nuclei (%) [6]: 4% | Population Tubulin-Different-Phenotype (%) [6]: 18% | Total Cell Count [6]: 94 | Population Apoptotic (%) [7]: 65% | Population Fragmented Nuclei (%) [7]: 18% | Population Healthy Nuclei (%) [7]: 62% | Population Hoechst High Intensity Objects (%) [7]: 15% | Population Membrane Permeable-Phenotype (%) [7]: 25% | Population Mitochondria Different-Phenotype (%) [7]: 3% | Population Mitotic Cells (%) [7]: 34% | Population Normal (%) [7]: 84% | Population Pyknosed Nuclei (%) [7]: 19% | Population Tubulin-Different-Phenotype (%) [7]: 27% | Total Cell Count [7]: 178 | Population Apoptotic (%) [8]: 76% | Population Fragmented Nuclei (%) [8]: 13% | Population Healthy Nuclei (%) [8]: 58% | Population Hoechst High Intensity Objects (%) [8]: 13% | Population Membrane Permeable-Phenotype (%) [8]: 48% | Population Mitochondria Different-Phenotype (%) [8]: 33% | Population Mitotic Cells (%) [8]: 23% | Population Normal (%) [8]: 86% | Population Pyknosed Nuclei (%) [8]: 28% | Population Tubulin-Different-Phenotype (%) [8]: 77% | Total Cell Count [8]: 91 | Population Apoptotic (%) [9]: 60% | Population Fragmented Nuclei (%) [9]: 26% | Population Healthy Nuclei (%) [9]: 52% | Population Hoechst High Intensity Objects (%) [9]: 16% | Population Membrane Permeable-Phenotype (%) [9]: 32% | Population Mitochondria Different-Phenotype (%) [9]: 5% | Population Mitotic Cells (%) [9]: 40% | Population Normal (%) [9]: 83% | Population Pyknosed Nuclei (%) [9]: 21% | Population Tubulin-Different-Phenotype (%) [9]: 43% | Total Cell Count [9]: 85 | Population Apoptotic (%) [10]: 75% | Population Fragmented Nuclei (%) [10]: 16% | Population Healthy Nuclei (%) [10]: 78% | Population Hoechst High Intensity Objects (%) [10]: 7% | Population Membrane Permeable-Phenotype (%) [10]: 18% | Population Mitochondria Different-Phenotype (%) [10]: 0% | Population Mitotic Cells (%) [10]: 25% | Population Normal (%) [10]: 92% | Population Pyknosed Nuclei (%) [10]: 4% | Population Tubulin-Different-Phenotype (%) [10]: 26% | Total Cell Count [10]: 103 | Population Apoptotic (%) [11]: 61% | Population Fragmented Nuclei (%) [11]: 31% | Population Healthy Nuclei (%) [11]: 55% | Population Hoechst High Intensity Objects (%) [11]: 18% | Population Membrane Permeable-Phenotype (%) [11]: 30% | Population Mitochondria Different-Phenotype (%) [11]: 6% | Population Mitotic Cells (%) [11]: 38% | Population Normal (%) [11]: 81% | Population Pyknosed Nuclei (%) [11]: 12% | Population Tubulin-Different-Phenotype (%) [11]: 34% | Total Cell Count [11]: 172 | Population Apoptotic (%) [12]: 66% | Population Fragmented Nuclei (%) [12]: 29% | Population Healthy Nuclei (%) [12]: 66% | Population Hoechst High Intensity Objects (%) [12]: 10% | Population Membrane Permeable-Phenotype (%) [12]: 14% | Population Mitochondria Different-Phenotype (%) [12]: 1% | Population Mitotic Cells (%) [12]: 33% | Population Normal (%) [12]: 89% | Population Pyknosed Nuclei (%) [12]: 3% | Population Tubulin-Different-Phenotype (%) [12]: 41% | Total Cell Count [12]: 94

— ChEMBL document CHEMBL4689842, “EUbOPEN Chemogenomics Library wave 1” (2021)
